# p-CIP stab down: p/CIP-EGFP fusion destabilizers, primary screen, fluorescence, F442A cells. Q05BA5. 16 h. decrease of EGFP signal, % at 10 µM. 0.01% of 290,000 active. AID 1984, 2009;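 active means EGFP signal decrease of at least 30% at 10 µM or well 3 SD below plate mean, unless failing retest; inactive means the rest, including hits failing retest or dose response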
# T cell HTS: modulators of CD8 T cell-vesicle binding, primary screen, mouse 2C CD8+ T cells, flow cytometry; 0.068% of 330,000 active; response (vesicle binding), % at 7 µM; 2C CD8+ T cell-vesicle binding; stronger effect = lower value;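 active means response, share of CD8 T cells binding vesicles, and their 90th percentile fluorescence all below set limits, cut at about 80% in these data, passing the limit was not always enough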;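 further: values below 100% mean blocked vesicle binding to the CD8+ T cells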
#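 Test system: purified 2C TCR transgenic mouse naive CD8+ T cells. Probe or stimulus: QL9-peptide-loaded Drosophila micro-vesicles bearing Ld, ICAM-1 and B7-1. Incubation: binding step 1.5 h, 37 °C, antibody labelling 20 min, ice. Measured by: flow cytometry of vesicle-bound cells.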
# CHT PAM: CHT positive allosteric modulators, primary screen, cell-based, membrane potential dye, choline EC20. 0.49% of 310,000 active. CHT-expressing cells; stronger effect = higher value; LV-AA mutant CHT in HEK293 cells. B-score at 10 µM. High affinity choline transporter 1 (Homo sapiens), Q9GZV3;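 active means initial fluorescence not abnormally high and integrated response B-score, plate-corrected, over 3 SD above library mean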
# CHT inh: inhibitors of human choline transporter CHT. CHT-expressing cells, membrane potential dye, choline response; stronger effect = lower value. AID 488975, 2010. High affinity choline transporter 1 (Homo sapiens), Q9GZV3. 0.86% of 310,000 active. B-score at 10 µM;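 active means B-score over 3 SD under the library average, and starting fluorescence ratio not unusually high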;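 further: choline stimulus applied at its EC90 after an EC20 pre-addition; B-score computed on integrated fluorescence ratio after choline addition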
# GPR7 antagonist: GPR7 receptor antagonists, primary screen, cell-based, fluorescence, single concentration. GPR7-expressing cells, fluorescence antagonist assay. Neuropeptides B/W receptor type 1 (Homo sapiens), P48145. inhibition, % at 4.4 µM. 1.1% of 290,000 active; in the data active means inhibition above about 16%, passing the limit was not always enough;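 further: cells stimulated with the agonist NPW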
# Pemphigus Ab inh: inhibitors of pemphigus antibody binding to DSG3, primary screen, biochemical, bead-based, flow cytometry, scFv-GFP; Desmoglein-3 (Homo sapiens), P32926; DSG3-coupled beads, scFv-anti-DSG3-GFP binding; stronger effect = lower value; binding (percent of control), % at 10 µM; 0.48% of 310,000 active; AID 588358, 2011;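 active means binding more than 3 SD below its plate's average and above zero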;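 further: hits lower antibody fragment binding to DSG3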
# CHT act confirm: CHT activators, confirmation, cell-based, membrane potential dye, duplicate; shares compounds with CHT PAM; CHT-expressing cells, membrane potential dye fluorescence (FDSS); % of choline EC20–EC90 response window; HEK293 expressing CHT LV-AA mutant; choline added at its EC20; activation, % at 10 µM; 91% of 2,500 active; AID 504833, 2011;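 active means primary screen active, with duplicate mean activation above negative control mean plus 3 SD, cut at about 11% in these data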
# HEK293 MP dye: membrane potential response in parental HEK293 cells, counter-screen for CHT activator project, cell-based, membrane potential dye. shares compounds with CHT PAM. membrane potential dye fluorescence (FDSS); measured after EC20 choline addition. ratio readout change at 10 µM, hits read low. 62% of 2,500 active;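 active means duplicate-averaged ratio beyond 3 SD from buffer wells, up or down, though filed actives are nearly all decreases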
# A number is an active result; n = inactive; x = not tested or not shown. Only some compounds are listed: those with a hit (about 2.3% of all), similar ones and a draw of the others.
SMILES,p-CIP stab down,T cell HTS,CHT PAM,CHT inh,GPR7 antagonist,Pemphigus Ab inh,CHT act confirm,HEK293 MP dye
CCOC(=O)CNc1c(-c2ccc(O)cc2)nc2ccccn12,n,n,n,n,n,n,55.7,-43.9
COc1cc(OC)cc(C(=O)N[C@H](C(=O)OCC(=O)c2ccc3c(c2)NC(=O)CO3)C(C)C)c1,n,n,n,n,n,n,x,x
COc1ccc(Cl)cc1C(=O)Nc1ccncc1,n,n,n,n,n,n,60,-42
CCC(=O)Nc1ccc(C(=O)NNC(=O)CCCCC(=O)NNC(=O)c2ccc(NC(=O)CC)cc2)cc1,x,x,x,x,x,n,x,x
CCCCNC(=S)N(C)/N=C/c1c(F)c(F)c(F)c(F)c1F,n,n,6.5,n,n,n,17,n
CC1CCCCC1NC(=O)COC(=O)c1ccc2c(=O)n3c(nc2c1)CCC3 (centres undefined),x,n,x,x,x,x,x,x
Cc1ccc(/C=N/NC(=O)c2nnn(-c3nonc3N)c2CSc2ccccc2)o1,n,n,n,n,n,n,x,x
COc1ccc(CNCCC(c2ccccc2)c2ccc(OC(C)C)cc2)cc1OC (centres undefined),n,n,7.5,n,n,n,n,n
CCCCNc1nc(CC)c2c(c1C#N)CCCC2,n,n,n,n,n,n,x,x
CCN(CC)CCn1c2ccc(F)cc2c2nc(C)sc21,n,n,n,n,n,n,27,-63
Cc1nnc2ccc(N3CCN(c4ccccn4)CC3)nn12,n,n,7.2,n,n,n,53,-51
CCCc1c(C(=O)N/N=C/c2ccoc2)nnn1-c1nonc1N,x,x,x,x,x,n,x,x
CN(Cc1ccc(F)cc1)C(=O)c1sccc1-c1ccccc1,n,n,6.7,n,n,n,37,n
O=Cc1ccc([B-](F)(F)F)s1,x,x,x,x,x,n,x,x
C/C(=N\NC(=O)c1nnn(-c2nonc2N)c1CN1CCC(C)CC1)c1cccc(Br)c1,n,n,n,n,n,n,16,n
Cc1cccc(CN2CCC(CNC(=O)CSc3cc(=O)n(C)c4cc(Cl)ccc34)CC2)c1,n,n,6.4,n,n,n,21,n
CCN(CC)C(=O)C(=O)c1cn(CCOc2ccccc2)c2ccccc12,n,n,n,n,n,n,n,n
O=C(Nc1ccccc1)OC1CCC2CC1CCC2OC(=O)Nc1ccccc1 (centres undefined),n,n,n,n,n,n,32,n
O=C(NCCCn1ccnc1)c1cc(-c2ccncc2)nc2ccccc12,n,n,6.32,n,n,x,59.9,-59.3
Cc1nc(N2CCCCC2)[nH]c(=O)c1CN(C)N=O,x,x,x,x,x,n,x,x
Cc1nc(NC(=O)c2ccccc2)sc1-c1cc(C(=O)N2CCOCC2)nn1Cc1ccccc1,x,x,x,x,x,n,x,x
c1cncc(-c2nc(NCCCN3CCOCC3)c3c4c(sc3n2)CCC4)c1,n,n,6.9,n,n,n,24,-47
Cc1ccc(C)c(CN2C(=O)CSc3ccc(C(=O)NCC(C)CN4CCC(C)CC4)cc32)c1 (centres undefined),n,n,6.8,n,n,n,40,-34
Cc1ccc2c(c1)S/C(=C/c1ccc[n+](C)c1)N2CCO,n,n,6.97,n,n,n,34.2,-49.3
CCOC(=O)c1c[nH]c2c(C)cc(C)cc2c1=O,n,n,8.1,n,n,n,63,-37
